Data on three compounds can be found in ChEMBL document CHEMBL4346727, “Synthesis and pharmacological evaluation of novel N-Mannich bases derived from 5,5-diphenyl and 5,5-di(propan-2-yl)imidazolidine-2,4-dione core” (Bioorg Med Chem Lett, 2019).

Calls of active or inactive are those of the source. Unless noted, the calls are words filed in the database; no cut-off is given here.

For data set [1], the system named is Rattus norvegicus. Nature of the data set: Anticonvulsant activity in Sprague-Dawley rat assessed as protection against 150 mA current-induced seizure at 30 mg/kg, po measured after 1 hr by maximal electroshock seizure test. The class given is functional, organism-based. Summed up: (§1)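 Rats received 30 mg/kg orally and were given maximal electroshock at 0.25, 0.5, 1, 2, 4 and 6 h. Read-out is the number of rats protected out of four.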

Data set [2] relates to Mus musculus. Nature of the data set: Anticonvulsant activity in ip dosed CD1 mouse assessed as protection against 50 mA current-induced seizure and measured after 4 hrs by maximal electroshock seizure test. The class given is functional. Conditions: read-out: MED. Summed up: (§2)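 Mice were screened after intraperitoneal doses of 30, 100 and 300 mg/kg in the maximal electroshock and subcutaneous pentylenetetrazole tests, examined at 0.5 and 4 h. The value recorded is the minimum dose showing activity. No activity up to 300 mg/kg is scored as absent.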
A general note: The maximal electroshock test induces tonic seizures with an electrical stimulus.

Data set [3] can be described thus: Neurotoxicity in Sprague-Dawley rat at 30 mg/kg, po measured after 4 hr by rotarod test. It is filed as toxicity, organism-based. Conditions: in vivo. The essentials: (§3)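 Rats given one oral dose of 30 mg/kg and tested on the rotarod at 0.25, 0.5, 1, 2, 4 and 6 h.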
A short description of data set [4]: Neurotoxicity in Sprague-Dawley rat at 30 mg/kg, po measured after 15 mins by rotarod test. To be noted: in vivo, 0.25 h. It is filed as toxicity, organism-based. The essentials: as §3
(In the rotarod test animals must keep their balance on a rotating rod.)

In data set [5] the test system is Rattus norvegicus. Nature of the data set: Anticonvulsant activity in Sprague-Dawley rat assessed as protection against 150 mA current-induced seizure at 30 mg/kg, po measured after 30 mins by maximal electroshock seizure test. It is filed as functional, organism-based. The essentials: as §1
A short description of data set [6]: Neurotoxicity in CD1 mouse at 300 mg/kg, ip and measured after 4 hrs hrs by rotarod test. It is filed as toxicity, organism-based. Conditions: in vivo. Summed up: (§4)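 Mice dosed intraperitoneally at 30, 100 and 300 mg/kg, then tested on the rotarod at 0.5 h and 4 h. The value recorded is the minimum dose at which neurotoxicity appeared. A dash means no neurotoxicity at the top dose of 300 mg/kg.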

Data set [7] in a line: Neurotoxicity in Sprague-Dawley rat at 30 mg/kg, po measured after 2 hr by rotarod test. Conditions: in vivo. It is filed as toxicity, organism-based. The essentials:
as §3

Data set [8] has as its system Rattus norvegicus. Nature of the data set: Anticonvulsant activity in Sprague-Dawley rat assessed as protection against 150 mA current-induced seizure at 30 mg/kg, po measured after 4 hrs by maximal electroshock seizure test. The class given is functional, organism-based. The essentials: as §1
Data set [9] is described as follows: Neurotoxicity in Sprague-Dawley rat at 30 mg/kg, po measured after 1 hr by rotarod test. It is filed as toxicity, organism-based. To be noted: in vivo. Summed up:
as §3

In data set [10] the test system is Mus musculus. Nature of the data set: Anticonvulsant activity in CD1 mouse assessed as protection against subcutaneous pentylenetetrazole-induced seizures at 300 mg/kg, ip and measured after 4 hrs. The class given is functional, organism-based. The essentials: as §2
For data set [11], the system named is Mus musculus. Nature of the data set: Anticonvulsant activity in CD1 mouse assessed as protection against subcutaneous pentylenetetrazole-induced seizures at 300 mg/kg, ip and measured after 0.5 hrs. The class given is functional, organism-based. Summed up:
as §2

Data set [12] concerns Rattus norvegicus. Nature of the data set: Anticonvulsant activity in Sprague-Dawley rat assessed as protection against 150 mA current-induced seizure at 30 mg/kg, po measured after 2 hrs by maximal electroshock seizure test. The class given is functional, organism-based. The essentials: as §1
Data set [13] in a line: Neurotoxicity in Sprague-Dawley rat at 30 mg/kg, po measured after 6 hrs hr by rotarod test. It is filed as toxicity, organism-based. Conditions: in vivo. Summed up:
as §3

The subject of data set [14] is Mus musculus. Nature of the data set: Anticonvulsant activity in CD1 mouse assessed as protection against 50 mA current-induced seizure at 300 mg/kg, ip and measured after 0.5 hrs by maximal electroshock seizure test. It is filed as functional, organism-based. Summed up:
as §2

Data set [15] deals with Rattus norvegicus. Nature of the data set: Anticonvulsant activity in Sprague-Dawley rat assessed as protection against 150 mA current-induced seizure at 30 mg/kg, po measured after 15 mins by maximal electroshock seizure test. The class given is functional, organism-based. Summed up: as §1
Data set [16] is described as follows: Neurotoxicity in CD1 mouse at 300 mg/kg, ip and measured after 0.5 hrs by rotarod test. It is filed as toxicity, organism-based. To be noted: in vivo. Summed up:
as §4

The nature of data set [17]: Neurotoxicity in Sprague-Dawley rat at 30 mg/kg, po measured after 30 mins by rotarod test. The class given is toxicity, organism-based. Conditions: in vivo, 0.5 h. The essentials: as §3
A short description of data set [18]: Neurotoxicity in ip dosed CD1 mouse assessed as time to peak effect by rotarod test. It is filed as toxicity, organism-based. Conditions: in vivo.
Data set [19] is described as follows: Neurotoxicity in ip dosed CD1 mouse and measured after 0.5 hrs by rotarod test. It is filed as toxicity, organism-based. To be noted: in vivo. The essentials:
as §4

For data set [20], the system named is Mus musculus. Nature of the data set: Anticonvulsant activity in ip dosed CD1 mouse assessed as time to peak effect on protection against subcutaneous pentylenetetrazole-induced seizures. The class given is functional. The essentials:
(§5)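 Median effective doses were quantified in the maximal electroshock, subcutaneous pentylenetetrazole and 6 Hz tests after intraperitoneal dosing in mice or oral dosing in rats, at the time of peak effect. ED50 values are reported with ranges in parentheses.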

Data set [21] concerns Mus musculus. Nature of the data set: Potency index, ratio of phenytoin ED50 to compound ED50 for anticonvulsant activity protection against subcutaneous pentylenetetrazole-induced seizures in ip dosed CD1 mouse. It is filed as functional.
Data set [22] has as its system Mus musculus. Nature of the data set: Anticonvulsant activity in ip dosed CD1 mouse assessed as time to peak effect on protection against 50 mA current-induced seizures. The class given is functional. The essentials:
as §5

Data set [23] deals with Mus musculus. Nature of the data set: Anticonvulsant activity in ip dosed CD1 mouse assessed as protection against subcutaneous pentylenetetrazole-induced seizures. It is filed as functional. Summed up: as §5
In data set [24] the test system is Mus musculus. Nature of the data set: Anticonvulsant activity in ip dosed CD1 mouse assessed as time to peak effect on protection against 32 mA current-induced seizure by 6 Hz psychomotor seizure test. It is filed as functional. The essentials: as §5
Data set [25] can be described thus: Neurotoxicity in ip dosed CD1 mouse model by rotarod test. It is filed as toxicity, organism-based. To be noted: in vivo.
For data set [26], the system named is Mus musculus. Nature of the data set: Anticonvulsant activity in CD1 mouse assessed as protection against 50 mA current-induced seizure at 300 mg/kg, ip and measured after 4 hrs by maximal electroshock seizure test. The class given is functional, organism-based. Summed up: as §2
Data set [27] can be described thus: Protection index, ratio of TD50 for neurotoxicity in ip dosed CD1 mouse by rotarod test to ED50 for anticonvulsant activity in ip dosed CD1 mouse model of subcutaneous PTZ-induced seizures. The class given is toxicity, organism-based. Conditions: in vivo, read-out: Ratio TD50/ED50.
The subject of data set [28] is Mus musculus. Nature of the data set: Anticonvulsant activity in ip dosed CD1 mouse assessed as protection against subcutaneous pentylenetetrazole-induced seizures and measured after 4 hrs. It is filed as functional. Conditions: CD1, 4 h, read-out: MED. Summed up: as §2
A short description of data set [29]: Neurotoxicity in CD1 mouse at 50 mg/kg, ip measured after 2 hrs by rotarod test. To be noted: in vivo.
Data set [30] deals with Mus musculus. Nature of the data set: Anticonvulsant activity in ip dosed CD1 mouse assessed as protection against 50 mA current-induced seizure and measured after 0.5 hrs by maximal electroshock seizure test. It is filed as functional. To be noted: read-out: MED. Summed up: as §2
A short description of data set [31]: Neurotoxicity in CD1 mouse at 50 mg/kg, ip measured after 1 hr by rotarod test. To be noted: in vivo.
For data set [32], the system named is Mus musculus. Nature of the data set: Anticonvulsant activity in CD1 mouse assessed as protection against 32 mA current-induced seizure at 50 mg/kg, ip measured after 4 hrs by 6 Hz psychomotor seizure test.
Data set [33] can be described thus: Neurotoxicity in CD1 mouse at 50 mg/kg, ip measured after 4 hrs by rotarod test. To be noted: in vivo.
The nature of data set [34]: Neurotoxicity in CD1 mouse at 50 mg/kg, ip measured after 30 mins by rotarod test. To be noted: in vivo, 0.5 h.
The nature of data set [35]: Neurotoxicity in CD1 mouse at 50 mg/kg, ip measured after 15 mins by rotarod test. Conditions: in vivo, 0.25 h.

Take `CC(C)C1(C(C)C)NC(=O)N(CN2CCN(c3ccccc3)CC2)C1=O`: the result in the data set with Rattus norvegicus [1], in the data set on Rattus norvegicus [5], with Rattus norvegicus [8], in the data set with Mus musculus [10], in the data set on Rattus norvegicus [12] and in the data set on Mus musculus [14] was inactive. The outcome in the data set on Rattus norvegicus [15] was inactive. In the data set with Mus musculus [2], the minimal effective dose turned out to be 300 mg/kg. Besides, the Activity result in data set [3], in data set [4], in data set [6], in data set [7], in data set [9] and in data set [13] was “Non-Toxic” each time. Further, the Activity result in data set [16] and in data set [17] was “Non-Toxic” in each case. The MED entry in the data set on Mus musculus [11] was “inactive”.
By ED50 is commonly meant the midpoint of the dose-response relation. What is called TD50 is the 50% point of the dose-response relation for the toxic effect studied. Low readings indicate greater toxicity, high ones lower toxicity. As to `CC(C)C1(C(C)C)NC(=O)N(CN2CCN(CCc3ccccc3)CC2)C1=O`, the Time (in data set [18]; with Mus musculus [20]; in the data set on Mus musculus [22]; with Mus musculus [24]) was 4 h throughout. Further, the minimal neurotoxic dose in [19] was 300 mg/kg. In data set [6], the Activity entry is given as “Non-Toxic”. Moreover, in the data set on Mus musculus [21], the “Ratio ED50” value came out at 5.5. Moreover, the MED result in the data set with Mus musculus [11] is “inactive”. The ED50 in the data set on Mus musculus [23] worked out at 89.4 mg/kg. Further, the result with Mus musculus [14] and with Mus musculus [26] was inactive. In [25], this compound registered a TD50 of more than 200 mg/kg. The selectivity ratio in [27] is more than 2.23. For the same compound, the minimal effective dose in the data set on Mus musculus [28] was 100 mg/kg.
Turning to `O=C1NC(c2ccccc2)(c2ccccc2)C(=O)N1CN1CCN(CCc2ccccc2)CC1`, the minimal effective dose with Mus musculus [2] is 30 mg/kg; with Mus musculus [30], 100 mg/kg. The Activity entry in data set [3], in [4], in data set [6], in data set [7], in data set [9] and in [29] was “Non-Toxic” throughout. Besides, the Activity result in data set [31], in data set [16], in data set [17], in data set [33], in [34] and in data set [35] was “Non-Toxic” each time. For the same compound, the outcome with Rattus norvegicus [5] and in the data set on Mus musculus [32] was Active. The outcome with Rattus norvegicus [8], with Mus musculus [10] and in the data set on Rattus norvegicus [15] was inactive. The MED entry with Mus musculus [11] is “inactive”.
